Hits are enriched below; roughly 2.5% of the tested compounds scored in any of these assays.
PMI act satM6P: activators of human phosphomannose isomerase at near-saturating mannose 6-phosphate; coupled PMI enzyme assay, resazurin fluorescence, 20 min; stronger effect = higher value; 1 = untreated enzyme, 0 = substrate-free blank; actives 0.34% (n = 190,000); P34949; activation factor at 20 µM; AID 1216;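 active means activation factor of 2 or more at 20 µM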
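Test system: Human PMI in coupled enzyme assay | Input: 15 ng/mL PMI | Medium: HEPES-buffered pH 7.4 with magnesium and detergent | Compound: One concentration, 20 µM, in 1% DMSO | Incubation: Enzyme reaction with compound 20 min at room temperature | Detection: Diaphorase-driven resazurin-to-resorufin fluorescence, excitation 544, emission 590 nm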
Diaphorase act: activates diaphorase or chemically reduces, flagging diaphorase assay artifacts. AID 1229. actives 0.005% (n = 190,000). activation factor at 20 µM. Diaphorase/resazurin coupled assay, resorufin fluorescence, 16 min; stronger effect = higher value; 1 = vehicle wells, 0 = NADH-free wells;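 active means diaphorase activity raised at least twofold by the compound at 20 µM; inactive means activation factor below 2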
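Material: Clostridium kluyveri diaphorase, purified enzyme; Quantity: enzyme 0.07 U/mL final; Medium: HEPES pH 7.4 buffer with MgCl2 and Tween 20; Dosing: single compound dose of 20 µM, 1% DMSO final; Schedule: 16 min reaction at room temperature; Measured by: red resorufin fluorescence at 544/590 nm excitation/emission.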
Diaphorase inh: counter-screen for diaphorase-based assays: diaphorase inhibitors and chemical oxidizers | inhibition, % at 20 µM | diaphorase resazurin-to-resorufin fluorescence, NADH, 16 min; bacterial (C. kluyveri) enzyme, not human | actives 0.69% (n = 190,000) | AID 1217;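 active means primary screen inhibition at 20 µM above a set limit, cut at about 50% in these data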;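 further: plate controls were DMSO with full reaction for no effect and wells lacking NADH for full effect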
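System: Diaphorase enzyme from Clostridium kluyveri | Amount: Enzyme working solution with 0.14 U/mL diaphorase | Benchmarks: No-NADH positive control and DMSO neutral control | Signal: Fluorescence of resorufin formed from resazurin, Ex 544/Em 590 nm | Schedule: 16-min room-temperature incubation before reading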
FLuc inhib CS: counter-screen for luciferase assay inhibitors: firefly luciferase inhibition; P08659; ATPLite firefly luciferase biochemical luminescence, 10 min; inhibition, % at 10 µM; actives 1.5% (n = 200,000);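 active means inhibition above about 50% when tested at 10 µM, limit read from the data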
Target sequence (P08659 whole entry, looked up): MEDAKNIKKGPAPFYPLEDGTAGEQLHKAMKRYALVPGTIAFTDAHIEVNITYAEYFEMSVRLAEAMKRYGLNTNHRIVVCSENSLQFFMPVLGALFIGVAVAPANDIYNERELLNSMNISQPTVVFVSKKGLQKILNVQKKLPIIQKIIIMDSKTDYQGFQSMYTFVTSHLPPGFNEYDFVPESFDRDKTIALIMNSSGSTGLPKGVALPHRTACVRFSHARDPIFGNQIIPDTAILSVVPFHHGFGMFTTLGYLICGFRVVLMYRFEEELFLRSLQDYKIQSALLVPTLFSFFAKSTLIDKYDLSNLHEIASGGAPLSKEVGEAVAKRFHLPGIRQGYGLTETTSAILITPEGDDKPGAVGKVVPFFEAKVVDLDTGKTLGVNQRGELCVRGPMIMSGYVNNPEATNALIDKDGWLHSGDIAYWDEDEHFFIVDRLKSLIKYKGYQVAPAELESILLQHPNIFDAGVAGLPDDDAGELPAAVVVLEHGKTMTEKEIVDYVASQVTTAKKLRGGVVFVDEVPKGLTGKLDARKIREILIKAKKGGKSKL
PMI activator: phosphomannose isomerase (human) activation; activation factor at 20 µM; purified human PMI, coupled resazurin fluorescence, 20 min; stronger effect = higher value; 1 = vehicle control, 0 substrate-free wells; AID 1214; actives 0.005% (n = 190,000);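 active means activation factor of 2 or more at 20 µM, relative to plate controls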
FLuc act counter: firefly luciferase counter-screen for stimulation assays; P08659; ATPlite luciferase biochemical, luminescence, 10 min; 0 = ATP-free wells, 1 = DMSO control; activation factor at 10 µM; 200,000 tested, under 10 active; AID 1027;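 active means luciferase activation factor, scaled between plate controls, of at least 2 with compound at 10 µM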
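Assay system: Luciferase/luciferin reagent mix; Medium: PBS as buffer for the ATP substrate; Dosing: test compounds dosed from 2 mM stocks in 100% DMSO; Times: 10 min, room temperature; Signal: luminescence from luciferase reaction; Read-out: luciferase activation; Controls: No-ATP low control, compound-free enzyme-plus-ATP high control.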
Starred values were filed as active, the others as inactive.

SMILES	PMI act satM6P	Diaphorase act	Diaphorase inh	FLuc inhib CS	PMI activator	FLuc act counter
O=C(Cc1nc2ccccc2[nH]c1=O)c1ccccc1	1	1	3	58*	1.1	0.4
Cc1ccc(N/C=C/C(=O)c2ccc(C)cc2)cc1	1	0.9	10	51*	1	0.5
O=C(NNC(=O)c1cc(-c2ccccc2)nc2ccccc12)Nc1cccc(Cl)c1	0.9	0.8	15	-6	0.9	1.1
COc1ccc(-c2cn3ccccc3n2)cc1OC	1	0.9	14	77*	1	0.2
Cc1cc(C)c2c(N)c(C(=O)N3CCc4ccccc4C3)sc2n1	2*	0.7	30	1	1.5	1
Cc1ccc(NC(=O)C2=C(c3ccccc3)S(=O)(=O)CCS2(=O)=O)cc1	1.1	1.1	-10	-5	1.1	1
COc1ccc(-n2c(N)c(C(=O)NCc3ccco3)c3nc4ccccc4nc32)cc1OC	0.8	0.8	22	-4	1.2	1
C=CCn1c(=O)c2ccc(C(=O)NCc3ccccc3)cc2n(Cc2ccc(C)cc2)c1=O	1.2	1.2	-18	-8	1.2	1.1
Cc1ccc(/C=C2\CCC(C3CCCC3)C2=O)cc1 (configuration not stated)	1.1	0.9	7	57*	1	0.4
O=[N+]([O-])c1ccc(C2Oc3ccccc3C3CC(c4ccccc4)=NN32)s1 (configuration not stated)	1.6	0.7	30	4	1.4	1
CCCCc1nnc(SCCSc2nnc(CCCC)n2N)n1N	0.9	0.9	10	-2	0.9	1
COc1ccc(N/C=C/C(=O)c2ccc(Cl)cc2)cc1	1	1	4	35	1	0.7
COC(=O)c1ccccc1NC(=O)CSc1nnc(Cc2ccc(Cl)cc2)o1	0.8	0.7	28	-9	0.8	1.1
Cc1noc(NS(=O)(=O)c2ccc(N/C=C/C(=O)c3cccnc3)cc2)c1C	1	0.8	16	-9	1	1.1
O=C(Nc1ccc2nc(-c3ccco3)[nH]c2c1)c1ccco1	1	0.9	15	80*	0.9	0.2
COc1ccc(OC)c(NC(=O)c2nc3ccccc3s2)c1	1.1	0.9	6	1	1	1
COc1ccc(Cc2noc(CN3CCCN(C4Cc5ccccc5C4)CC3)n2)cc1OC	0.9	0.9	5	-4	0.9	1
O=C(Nc1ccc(N2CCCC(O)C2)cc1)c1snc2c(=O)[nH]cnc12 (configuration not stated)	0.9	0.9	13	66*	0.9	0.3
COc1cc([N+](=O)[O-])cc(/C=N/NC(=O)CC#N)c1O	0.8	0.5	51*	-4	0.7	1
COc1cccc(-c2cc(C(=O)Nc3ccc4c(c3)OCCO4)c3ccccc3n2)c1	0.8	0.8	21	-6	0.8	1.1
CCOc1cc(S(=O)(=O)NCc2ccncc2)c(C)cc1C	1	0.9	7	-2	0.9	1
CN(C)c1ccc(/C=C/c2ccc3c4ccccc4ccc3[n+]2-c2ccccc2)cc1	0.9	0.3	68*	65*	1.1	0.3
Cc1ccc(S(=O)(=O)N=Nc2c(O)[nH]c3ccccc23)cc1	2.4*	1.2	-19	-5	2.2*	1.1
CC(C)c1nc2ccc(NC(=O)C3CCCCC3)cc2[nH]1	0.9	0.9	6	28	0.9	0.7
CCc1nnc(NCC(=O)N2CCc3ccccc32)s1	2.2*	0.9	8	-2	1.1	1
O=C(O)c1cccc(CN2C(=O)SC(Nc3cccc4ccccc34)C2=O)c1 (configuration not stated)	0.6	0.9	15	58*	0.9	0.4
CCOC(=O)c1cnn(-c2cc(Oc3ccccc3C)ncn2)c1N	0.9	0.9	14	-3	0.9	1
